PLC-beta3 inh: PLC-beta3 (human) inhibition, primary screen. Purified PLC-beta3, fluorogenic substrate, fluorescence. inhibition, % at 12.2 µM. actives 0.18% (n = 370,000). AID 720704; in the data active = inhibition above about 11%;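 note: 0% = median of compound wells on plate and 100% = full blocker control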
Tb MetRS inh: Trypanosoma brucei MetRS inhibition. purified T. brucei MetRS, ATP depletion, Kinase-Glo luminescence. inhibition, % at 11.9 µM. actives 0.4% (n = 360,000). AID 624268;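 active = inhibition above a per-plate cutoff of the control wells' mean inhibition plus 3 SD, cut at about 5.5% in these data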;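 note: 0% = DMSO wells median and 100% = median of wells with control inhibitor compound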
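technique = Kinase-Glo luminescence, ATP depletion format | system = purified MetRS (methionyl-tRNA synthetase) enzyme from Trypanosoma brucei | timing = 15 min preincubation, 2 h reaction, all 25 °C | evaluation = percent inhibition versus plate control medians | dosing = single dose, 11.9 µM final nominal, 0.9% final DMSO | also added = substrates ATP, L-methionine and bulk Escherichia coli tRNA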
DAGLB inhibitor: blocks human DAGLB lipase activity; inhibition, % at 5.17 µM; Q8NCG7; HEK293T DAGLB membrane lysate, EnzChek fluorogenic substrate; actives 0.059% (n = 340,000); in the data active = inhibition above about 34%;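 note: 0% = enzyme with vehicle and 100% = wells lacking enzyme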
HGIII-sPLA2 inh: Inhibits HGIII-sPLA2 liposome hydrolysis, primary screen; inhibition, % at 12.2 µM; AID 743126; QFRET BODIPY PC-A2 liposome hydrolysis, fluorescence; actives 0.56% (n = 370,000); Q9NZ20;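 active = inhibition above mean plus 3 SD of compounds lying within the high and low control bounds, cut at about 19% in these data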;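 note: 0% = median of test compound wells and 100% = no enzyme DMSO wells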
Target sequence (Q9NZ20 whole entry, looked up): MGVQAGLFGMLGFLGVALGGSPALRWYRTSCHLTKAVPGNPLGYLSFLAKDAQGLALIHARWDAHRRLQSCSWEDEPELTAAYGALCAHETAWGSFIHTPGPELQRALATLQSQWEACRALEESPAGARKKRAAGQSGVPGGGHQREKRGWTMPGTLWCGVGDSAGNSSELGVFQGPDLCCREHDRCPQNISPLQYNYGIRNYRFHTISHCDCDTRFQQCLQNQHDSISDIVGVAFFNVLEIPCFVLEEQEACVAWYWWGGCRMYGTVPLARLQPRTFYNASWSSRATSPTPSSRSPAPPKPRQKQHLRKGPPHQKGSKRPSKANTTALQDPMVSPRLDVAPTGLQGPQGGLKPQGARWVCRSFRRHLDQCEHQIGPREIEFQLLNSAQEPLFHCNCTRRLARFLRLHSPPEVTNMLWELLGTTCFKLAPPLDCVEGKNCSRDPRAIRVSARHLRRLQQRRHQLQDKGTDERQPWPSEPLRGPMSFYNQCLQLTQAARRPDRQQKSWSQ
PLC-gamma1 inh: PLC-gamma1 (human) inhibition, primary screen; AID 720700; inhibition, % at 12.2 µM; purified PLC-gamma1, fluorogenic substrate, fluorescence; P19174; actives 0.84% (n = 370,000)
PLCg1 ctr: PLC-gamma1 inhibition, counter-screen for PLC-beta3 hits. actives 3.1% (n = 3,300). purified PLC-gamma1, fluorogenic substrate, fluorescence. AID 743258. inhibition, % at 12.3 µM. shares compounds with PLC-gamma1 inh
PLCb3 confirm: human PLC-beta3 inhibition, confirmation. shares compounds with PLC-gamma1 inh. purified PLC-beta3, fluorogenic substrate fluorescence. inhibition, % at 12.3 µM. actives 1% (n = 3,300). AID 743261; in the data active = inhibition above about 11%
* hit, by the source's call; i = inactive; . = no result given. A selection: hits, their analogues and other compounds. The true share with any hit is near 1.9%. Cut-off read from the data, not from the text of the source, unless noted: active = inhibition above about 9.5%; inactive = the rest.

SMILES | PLC-beta3 inh | Tb MetRS inh | DAGLB inhibitor | HGIII-sPLA2 inh | PLC-gamma1 inh | PLCg1 ctr | PLCb3 confirm
COC(=O)[C@H]1[C@@H](O)[C@@]2(O)c3c(OC)cc(OC)cc3O[C@@]2(c2ccc(OC)cc2)[C@@H]1c1ccc(F)cc1 | 2 | . | . | -10 | 0 | . | .
O=C(N/N=C/c1ccc(N2CCCC2)c([N+](=O)[O-])c1)c1cccnc1 | 16* | 1 | 4 | 5 | 18* | -1 | 6
CC(O)(c1cccc(F)c1)c1nc(-c2cccc(F)c2)cs1 (stereo not given) | -3 | -1 | . | -5 | 11* | -2 | 0
CCCCN1CCN(C(=O)c2ccc(CNC(=O)c3cccc(Br)c3)cc2)CC1 | 6 | . | . | -11 | 3 | . | .
Cn1c(=O)c(=O)n(C)c2cc(N3CCCC3)c(NS(=O)(=O)c3ccc(F)cc3)cc21 | -64 | 0 | -2 | -1 | -36 | . | .
COC(=O)c1ccccc1NC(=O)Cn1cnc2c1c(=O)n(C)c(=O)n2C | -1 | 0 | -2 | 5 | 10* | -9 | -4
COc1cccc(CN(C)C(=O)COc2cccc3c2OC(C)(C)C3)c1OC | 13* | -1 | -2 | 5 | 13* | -5 | -4
O=C(c1ccco1)N1CCN(C(=O)C2CC(c3ccccc3F)=NO2)CC1 (stereo not given) | -2 | 0 | 2 | 9 | 14* | -4 | -2
O=C(Nc1ccc(N2C(=O)CC(c3ccccc3)C2=O)c(Cl)c1)c1ccccn1 (stereo not given) | 2 | . | . | -34 | 3 | . | .
O=C(CNSc1ccc([N+](=O)[O-])cc1[N+](=O)[O-])OCc1ccccc1 | -2 | . | . | 4 | -1 | . | .
CC(C)c1cc(C(C)C)c(S(=O)(=O)N2CCC(C(=O)NCc3cccs3)CC2)c(C(C)C)c1 | 3 | . | . | -4 | 2 | . | .
COc1ccc(N2CC(C(=O)N[C@@H](C)C(=O)NCc3ccccc3OC)CC2=O)cc1 (stereo not given in full) | -12 | 0 | -1 | 4 | 9.8* | -1 | 1
Cc1ccc(C)c(N2CCN(S(=O)(=O)c3ccc4[nH]c(=O)c(=O)[nH]c4c3)CC2)c1 | 0 | -1 | 6 | -10 | 17* | -1 | -4
Cc1ccc(-n2c(SCC(=O)Nc3ccccc3-c3ccccc3)nnc2-c2ccco2)cc1 | 2 | . | . | -10 | 3 | . | .
COc1ccc(C(c2nnnn2Cc2cccs2)N2CCN(c3ccccc3F)CC2)cc1OC (stereo not given) | 14* | -1 | 4 | 2 | 11* | 5 | 4
COc1ccccc1/C=N/NC(=O)C(=O)Nc1ccccc1OC(F)(F)C(F)F | -17 | 0 | 1 | 11 | -10 | . | .
O=C(O)CCCN1C(=O)/C(=C/C=C/c2ccco2)SC1=S | -15 | 1 | 7 | -13 | 23* | 18* | -15
COc1ccc(NC(=O)CC2C(=O)N(C)C(=S)N2Cc2cccs2)cc1 (stereo not given) | 3 | 0 | -2 | -39 | 3 | . | .
CSc1ccc(CNc2ccc(C)c(C)c2)cc1 | 2 | 0 | -7 | 9 | -1 | . | .
O=[N+]([O-])c1ccc(-c2cnc3ccccc3n2)cc1 | -6 | 0 | -1 | 15 | -5 | . | .
Cc1cc(O)c(C(C)C)cc1NC(=O)Nc1ccc([N+](=O)[O-])cc1 | 4 | 0 | 1 | -4 | 4 | . | .
O=C1CCCN2N=C(SCC(=O)Nc3nccs3)SC2=N1 | 4 | 0 | 2 | 1 | -1 | . | .
CC(C)C(=O)NC(c1ccco1)c1ccc2cccnc2c1O (stereo not given) | -21 | -1 | 6 | 12 | -25 | . | .
CC1(C(=O)NS(=O)(=O)c2ccccc2Cl)CCN1C(=O)Cc1ccccc1 (stereo not given) | -1 | 0 | . | 2 | -4 | . | .
CC(C)(C)CC(=O)Nc1cccc2c1CCCC2 | 0 | 0 | 0 | 2 | 2 | . | .
SMILES | PLC-beta3 inh | Tb MetRS inh | DAGLB inhibitor | HGIII-sPLA2 inh | PLC-gamma1 inh | PLCg1 ctr | PLCb3 confirm
CCOC(=O)N1CCN(CCC(=O)Nc2ccc(C)cc2)CC1 | 1 | 0 | -2 | 3 | 11* | 0 | -2
O=C(O)C1CC=CCC1C(=O)N1CCN(c2nc(-c3ccccc3)c3ccccc3n2)CC1 (stereo not given) | i | 0 | 3 | 18 | -431 | . | .
CCc1ccc(OC)c(S(=O)(=O)Nc2ccc(Cc3ccncc3)cc2)c1 | -4 | 0 | 0 | -34 | 14* | -1 | 0
O=C(N/N=C/c1ccc(F)cc1)c1ccccc1 | 2 | -1 | 1 | 3 | -1 | . | .
COC(=O)C1CN(Cc2ccccc2)CCS(=O)(=O)N1Cc1cn(Cc2ccccc2Br)nn1 (stereo not given) | 3 | . | . | -8 | 2 | . | .
COc1ccc(C(c2nnnn2Cc2ccccc2)N2CCN(C/C=C/c3ccccc3)CC2)cc1 (stereo not given) | 1 | 0 | . | -14 | 14* | -2 | -1
O=C(C[C@H]1C/C=C\CC[C@@H](Cc2ccc(F)cc2)C(=O)O[C@@H](c2ccccc2)CNC1=O)N[C@H](CO)Cc1ccccc1 | 8 | 0 | 0 | -6 | 11* | 1 | -1
Cc1cc(=O)n(C)c(=O)n1CCCCCN1CCCC1 | 7 | -1 | 1 | 11 | 11* | 3 | 4
C[C@H](O)[C@@H]1C(=O)N2CCc3c([nH]c4cccc(-c5ccccc5)c34)[C@@H]2C[C@@H]1N(C)C(=O)OCc1ccccc1 | -353 | . | . | -31 | -262 | . | .
CC(NC(=O)C=Cc1ccco1)C(=O)NC(Cc1ccccc1)C(N)=O (stereo not given) | -2 | . | . | -5 | -3 | . | .
Cc1nn(C)c(Oc2ccccc2)c1CCNC(=O)C(C)(C)C | 8 | -1 | -2 | 12 | 11* | -4 | 1
Clc1ccccc1-c1nnc2sc(C3COc4ccccc4O3)nn12 (stereo not given) | -4 | -2 | 0 | -2 | 11* | -5 | -22
CC(C)CC(N)c1csc(NC(=O)Nc2ccccc2Cc2ccccc2)n1 (stereo not given) | 5 | 0 | . | 19 | 3 | . | .
O=[N+]([O-])c1ccc2[nH]cc(S(=O)(=O)N3CCN(c4cccc(Cl)c4)CC3)c2c1 | 1 | 0 | 3 | -11 | 10* | 14* | 10
CCOc1cc(C2NC(=S)NC(C)=C2C(=O)Nc2ccc(OC)cc2)ccc1O (stereo not given) | 1 | -2 | -1 | 1 | 1 | . | .
O=[N+]([O-])c1cccnc1SCc1ccccc1 | 0 | 0 | -7 | 10 | 15* | 2 | 0
OC[C@@H]1CN(Cc2ccncc2)C[C@H](n2cnc3c(NC4CC4)ncnc32)O1 | 1 | 0 | . | 12 | 3 | . | .
Cc1cccnc1NC(=O)c1ccc(S(=O)(=O)N2CCCCC2)cc1 | 3 | 0 | 1 | 4 | 11* | -3 | 6
CN(Cc1cn(-c2ccccc2)nc1-c1cc2ccccc2o1)C(=O)CCC(=O)O | 0 | 0 | 3 | -19 | 10* | -6 | -3
CC1(C)CC(C2N3CC4(C)CN2CC(C)(C3)C4=O)CCO1 (stereo not given) | 0 | 0 | -1 | 0 | 13* | -6 | -2
